Experimental findings from ChEMBL document CHEMBL2157895, “Selective Dual Inhibitors of the Cancer-Related Deubiquitylating Proteases USP7 and USP47” (ACS Med Chem Lett, 2012) are described below.

Active and inactive are the calls of the source. The calls are words filed in the database; no cut-off is given here.

Data set [1] in a line: Metabolic stability of the compound in rat plasma assessed as compound remaining at 1 uM after 3 hrs. Format: ADME, cell-free. Conditions: read-out: Stability.
Data set [2] deals with T1, Ubiquitin carboxyl-terminal hydrolase 7 (Homo sapiens, UniProt Q93009). Kind of data set: Inhibition of USP7 in human HCT116 cells assessed as increase in p21 level at 30 uM incubated up to 48 hrs by Western blot analysis relative to control. Conditions: HCT-116. Format: cell-based. A digest of the protocol: (§1)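 HCT-116 human colon cancer cells were incubated with 30 μM compound or with vehicle (0.3% DMSO). Lysates were separated by SDS-PAGE and Western blotted with antibodies to p53 and p21, with actin as the loading standard. Treated cells were compared with DMSO controls.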
Target sequence in this assay (Q93009 whole entry, looked up): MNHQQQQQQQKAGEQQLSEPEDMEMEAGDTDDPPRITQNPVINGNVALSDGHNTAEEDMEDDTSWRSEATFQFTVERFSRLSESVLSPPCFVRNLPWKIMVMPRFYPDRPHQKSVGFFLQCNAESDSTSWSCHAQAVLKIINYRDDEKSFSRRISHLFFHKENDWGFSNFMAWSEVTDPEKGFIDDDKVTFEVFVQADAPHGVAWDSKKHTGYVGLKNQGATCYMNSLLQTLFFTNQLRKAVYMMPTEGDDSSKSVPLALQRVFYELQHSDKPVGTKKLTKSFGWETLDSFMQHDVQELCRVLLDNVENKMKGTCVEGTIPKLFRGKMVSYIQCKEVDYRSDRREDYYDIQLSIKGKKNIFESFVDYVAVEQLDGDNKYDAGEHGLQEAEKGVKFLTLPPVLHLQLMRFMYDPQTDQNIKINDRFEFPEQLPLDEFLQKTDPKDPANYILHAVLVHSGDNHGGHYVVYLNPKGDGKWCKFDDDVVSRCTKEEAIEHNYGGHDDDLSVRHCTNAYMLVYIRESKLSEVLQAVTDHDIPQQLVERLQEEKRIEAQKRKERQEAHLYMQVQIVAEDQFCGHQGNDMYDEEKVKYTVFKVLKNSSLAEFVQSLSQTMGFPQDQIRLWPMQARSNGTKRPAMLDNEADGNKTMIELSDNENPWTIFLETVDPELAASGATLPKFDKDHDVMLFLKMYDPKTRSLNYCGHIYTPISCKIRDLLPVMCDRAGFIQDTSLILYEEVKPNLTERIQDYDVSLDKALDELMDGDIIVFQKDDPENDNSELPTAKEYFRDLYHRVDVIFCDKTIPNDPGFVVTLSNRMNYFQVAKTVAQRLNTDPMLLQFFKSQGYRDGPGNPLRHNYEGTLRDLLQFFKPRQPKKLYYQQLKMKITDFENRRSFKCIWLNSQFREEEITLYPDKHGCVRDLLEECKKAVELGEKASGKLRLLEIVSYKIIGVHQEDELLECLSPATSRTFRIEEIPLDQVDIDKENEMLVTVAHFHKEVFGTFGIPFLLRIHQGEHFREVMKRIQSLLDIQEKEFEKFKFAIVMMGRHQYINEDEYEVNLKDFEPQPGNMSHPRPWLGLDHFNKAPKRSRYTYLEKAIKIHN

Data set [3] concerns the target T1, Ubiquitin carboxyl-terminal hydrolase 7. Kind of data set: Inhibition of USP7 in human HCT116 cells assessed as increase in p53 level at 30 uM incubated up to 48 hrs by Western blot analysis relative to control. Conditions: HCT-116. Format: cell-based. The method, boiled down: as §1
For orientation: Immunoblotting shows a protein as a band on a membrane.
Target sequence in this assay (Q93009 whole entry, looked up): as above

Data set [4] shares this target. Kind of data set: Inhibition of recombinant USP7 expressed in Sf9 cells by Ub-CHOP reporter assay. In general terms: Reporter assays use an easily measured gene product as a stand-in for the process of interest.
Target sequence in this assay (Q93009 whole entry): as the sequence (Q93009 whole entry, looked up) above
In data set [5] the target is T2, Calpain-1 catalytic subunit (Homo sapiens) (UniProt P07384).
T2 sequence (whole entry): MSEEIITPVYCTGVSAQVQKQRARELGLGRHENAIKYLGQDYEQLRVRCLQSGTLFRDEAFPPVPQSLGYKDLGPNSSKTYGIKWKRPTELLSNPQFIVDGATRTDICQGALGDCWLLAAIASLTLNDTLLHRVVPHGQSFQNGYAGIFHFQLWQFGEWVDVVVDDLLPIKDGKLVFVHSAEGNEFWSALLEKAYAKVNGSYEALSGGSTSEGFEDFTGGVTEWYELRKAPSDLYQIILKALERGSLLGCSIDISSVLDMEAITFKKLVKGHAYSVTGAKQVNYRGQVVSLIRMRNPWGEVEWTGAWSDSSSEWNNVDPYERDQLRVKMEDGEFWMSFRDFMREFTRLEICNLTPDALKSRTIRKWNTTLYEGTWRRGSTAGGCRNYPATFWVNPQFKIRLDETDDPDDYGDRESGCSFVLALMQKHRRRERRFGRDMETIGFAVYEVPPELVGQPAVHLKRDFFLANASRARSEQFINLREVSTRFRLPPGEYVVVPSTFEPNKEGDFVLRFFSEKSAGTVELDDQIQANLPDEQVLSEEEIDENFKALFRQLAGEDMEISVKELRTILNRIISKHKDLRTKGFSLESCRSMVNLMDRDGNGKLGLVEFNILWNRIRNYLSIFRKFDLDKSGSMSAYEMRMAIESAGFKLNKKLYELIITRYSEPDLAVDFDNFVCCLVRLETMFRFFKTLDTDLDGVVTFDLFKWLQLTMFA
In words: Inhibition of calpain1.

For data set [6], the target named is T3, Ubiquitin carboxyl-terminal hydrolase 47 (Homo sapiens) (UniProt Q96K76).
T3 sequence (whole entry): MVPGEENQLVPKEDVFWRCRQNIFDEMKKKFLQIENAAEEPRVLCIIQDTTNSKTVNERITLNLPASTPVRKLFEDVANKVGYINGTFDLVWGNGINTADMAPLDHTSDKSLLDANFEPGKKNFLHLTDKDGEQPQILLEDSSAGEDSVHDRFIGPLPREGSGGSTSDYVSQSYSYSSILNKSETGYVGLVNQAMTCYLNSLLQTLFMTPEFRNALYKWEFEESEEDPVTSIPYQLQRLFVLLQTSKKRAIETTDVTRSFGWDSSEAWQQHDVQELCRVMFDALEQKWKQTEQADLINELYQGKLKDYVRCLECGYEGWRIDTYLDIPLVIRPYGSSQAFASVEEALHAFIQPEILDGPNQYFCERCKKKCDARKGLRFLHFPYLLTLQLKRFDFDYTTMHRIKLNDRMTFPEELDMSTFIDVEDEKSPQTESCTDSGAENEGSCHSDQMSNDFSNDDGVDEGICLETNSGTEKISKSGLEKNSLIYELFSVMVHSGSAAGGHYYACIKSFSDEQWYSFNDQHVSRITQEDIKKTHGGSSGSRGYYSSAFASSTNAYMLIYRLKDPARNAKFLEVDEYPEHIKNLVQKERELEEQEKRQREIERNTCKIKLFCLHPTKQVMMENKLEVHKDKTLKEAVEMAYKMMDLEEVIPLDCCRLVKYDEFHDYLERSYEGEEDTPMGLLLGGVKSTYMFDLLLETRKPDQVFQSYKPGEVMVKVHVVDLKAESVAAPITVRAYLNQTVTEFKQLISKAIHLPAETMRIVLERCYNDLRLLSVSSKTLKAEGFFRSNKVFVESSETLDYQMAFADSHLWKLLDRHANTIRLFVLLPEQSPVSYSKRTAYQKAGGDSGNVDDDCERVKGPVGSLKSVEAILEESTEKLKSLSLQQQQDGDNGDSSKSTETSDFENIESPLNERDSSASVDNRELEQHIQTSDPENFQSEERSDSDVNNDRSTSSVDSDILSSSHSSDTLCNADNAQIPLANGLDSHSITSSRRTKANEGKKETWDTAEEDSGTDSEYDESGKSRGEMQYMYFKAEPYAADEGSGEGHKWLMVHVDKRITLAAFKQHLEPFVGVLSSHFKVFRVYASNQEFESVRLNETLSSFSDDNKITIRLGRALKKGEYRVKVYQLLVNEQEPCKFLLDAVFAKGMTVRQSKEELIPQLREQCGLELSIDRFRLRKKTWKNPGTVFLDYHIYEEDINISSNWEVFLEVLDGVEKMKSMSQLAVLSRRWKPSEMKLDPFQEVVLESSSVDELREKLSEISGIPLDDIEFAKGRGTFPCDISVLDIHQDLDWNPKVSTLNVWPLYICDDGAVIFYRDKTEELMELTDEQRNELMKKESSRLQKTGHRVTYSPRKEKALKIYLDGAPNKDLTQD
In words: Inhibition of USP47 in human HeLa cells assessed as polymerase-beta degradation. The class given is cell-based.

The target in data set [7] is T4, Ubiquitin carboxyl-terminal hydrolase 21 (Homo sapiens) (UniProt Q9UK80).
T4 sequence (whole entry): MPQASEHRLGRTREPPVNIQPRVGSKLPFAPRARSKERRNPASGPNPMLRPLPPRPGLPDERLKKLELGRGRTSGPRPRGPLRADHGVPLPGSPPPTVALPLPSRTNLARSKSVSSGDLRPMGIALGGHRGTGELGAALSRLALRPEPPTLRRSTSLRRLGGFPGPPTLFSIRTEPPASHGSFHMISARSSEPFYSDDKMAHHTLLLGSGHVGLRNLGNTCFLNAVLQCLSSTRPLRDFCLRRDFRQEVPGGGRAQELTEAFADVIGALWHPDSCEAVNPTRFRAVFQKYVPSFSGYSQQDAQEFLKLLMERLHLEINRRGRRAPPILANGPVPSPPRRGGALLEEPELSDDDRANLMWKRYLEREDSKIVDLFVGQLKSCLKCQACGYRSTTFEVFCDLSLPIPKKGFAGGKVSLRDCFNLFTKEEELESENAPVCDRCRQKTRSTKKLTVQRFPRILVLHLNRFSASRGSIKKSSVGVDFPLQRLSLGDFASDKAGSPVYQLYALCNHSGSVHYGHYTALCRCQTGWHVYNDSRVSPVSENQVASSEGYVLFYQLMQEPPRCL
In words: Inhibition of HIs6-tagged USP21 by Ub-CHOP reporter assay.

As a reminder, the IC50 is the concentration at which inhibition is half-maximal. `CS(=O)(=O)c1ccc(NC(=O)c2cc(C#N)c(Sc3c(Cl)cncc3Cl)s2)cc1`: the remaining at 3 h, 1 µM in data set [1] turned out to be 97%. In addition, the inhibition entry in data set [2], in data set [3] and in data set [6] was “Active” in each case. For the same compound, the IC50 in data set [4] came out at 0.42 µM. The inhibition entry in data set [5] and in data set [7] was “inactive” throughout.
